Measured values published in ChEMBL document CHEMBL1148584, “Effect of polyamine homologation on the transport and biological properties of heterocyclic amidines” (J Med Chem, 2006).

What was measured:
[1] = tested on: L1210; assay: Intracellular level of conjugate in L1210 cells in the presence of DFMO at 10 uM; assay type: functional, cell-based; details: Mus musculus
Summary of the method: (§1)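 L1210 cells in RPMI 1640/10% FCS with 2 mM aminoguanidine, seeded at 4 × 10⁴ cells/mL. Conjugate, with or without 5 mM DFMO, added at seeding; cells cultured 48 h, washed in cold NaCl, and extracted with 0.2 N HClO₄. Conjugate and free putrescine, spermidine and spermine quantified by ion-pair HPLC (UV 254 nm, fluorescence ex 345/em 455 nm); normalised to protein. Student's t-test, p<0.05.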

[2] = tested on: CHO; assay: Cellular uptake in CHO cells at 10 uM; assay type: ADME, cell-based, Cricetulus griseus; details: chinese hamster
Summary of the method: (§2)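 CHO (RPMI 1640, 10% FCS, 2 mM aminoguanidine) and CHO-MG (plus L-proline) cells seeded at 2 × 10⁵ cells/mL. Conjugate added 24 h after seeding and cells harvested 24 h later, then washed in cold 0.14 M NaCl and sonicated in 0.2 N HClO₄. Supernatant analysed by ion-pair reversed-phase HPLC (n-octanesulfonate), expressed as nmol/mg protein; mean ± SD of three determinations.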

[3] = tested on: CHO; assay: Cellular uptake in CHO cells at 5 uM; assay type: ADME, cell-based, Cricetulus griseus; details: chinese hamster; summary of the method: as §2
[4] = tested on: CHO-MG; assay: Cellular uptake in CHO-MG cells at 10 uM; assay type: ADME, cell-based, Cricetulus griseus; details: chinese hamster; summary of the method: as §2
[5] = tested on: CHO-MG; assay: Cellular uptake in CHO-MG cells at 5 uM; assay type: ADME, cell-based, Cricetulus griseus; details: chinese hamster; summary of the method: as §2
[6] = tested on: CHO-MG; assay: Selectivity for uptake in CHO cell line over CHO-MG cell line at 10 uM; assay type: functional, cell-based; details: Cricetulus griseus
Summary of the method: (§3)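 Ratio of intracellular conjugate level in CHO over CHO-MG cells. Both lines were exposed to conjugate 24 h after seeding at 2 × 10⁵ cells/mL, for 24 h with 2 mM aminoguanidine in the medium. Levels were measured by ion-pair HPLC of perchloric extracts and normalised to protein (nmol/mg).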

[7] = Selectivity for uptake in CHO cell line over CHO-MG cell line at 5 uM; assay type: functional, Cricetulus griseus; summary of the method: as §3
[8] = tested on: L1210; assay: Intracellular level of putrescine in L1210 cells in the absence of DFMO at 10 uM; assay type: functional, cell-based; details: Mus musculus; summary of the method: as §1
[9] = tested on: L1210; assay: Intracellular level of spermine in L1210 cells in the absence of DFMO at 10 uM; assay type: functional, cell-based; details: Mus musculus; summary of the method: as §1
[10] = tested on: L1210; assay: Intracellular level of conjugate in L1210 cells in the absence of DFMO at 10 uM; assay type: functional, cell-based; details: Mus musculus; summary of the method: as §1
[11] = tested on: L1210; assay: Intracellular level of spermine in L1210 cells in the presence of DFMO at 10 uM; assay type: functional, cell-based; details: Mus musculus; summary of the method: as §1
[12] = target: Phosphodiesterase 1 (Bos taurus, UniProt Q01061+P14100); assay: Inhibition of bovine calmodulin-activated cAMP dependent phosphodiesterase; assay type: protein assay
Summary of the method: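 Crude bovine heart PDE preparation containing calmodulin and Ca²⁺ (0.2 milliunit). Incubated 20 min at 37 °C with 0.1 mM [8-³H]cAMP and graded drug concentrations in 30 mM Tris-HCl, 3 mM MgSO₄, 0.6 mM AMP. Stopped with ZnSO₄; Ba(OH)₂ precipitated AMP with BaSO₄; supernatant radioactivity counted. IC50 is the concentration giving 50% inhibition.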

[13] = tested on: L1210; assay: Intracellular level of spermidine in L1210 cells in the absence of DFMO at 10 uM; assay type: functional, cell-based; details: Mus musculus; summary of the method: as §1
[14] = tested on: L1210; assay: Intracellular level of spermidine in L1210 cells in the presence of DFMO at 10 uM; assay type: functional, cell-based; details: Mus musculus; summary of the method: as §1

Compound | Drug uptake [1] | Drug uptake [2] | Drug uptake [3] | Drug uptake [4] | Drug uptake [5] | Ratio [6] | Selectivity ratio [7] | Drug uptake [8] | Drug uptake [9] | Drug uptake [10] | Drug uptake [11] | IC50 [12] | Drug uptake [13] | Drug uptake [14]
NCCCNCCCCNCCCNC1=Nc2ccccc2CC1 | 2.4 nmol/mg | 0.029 nmol/mg | 0.029 nmol/mg | 0.022 nmol/mg | 0.029 nmol/mg | 1.3 | 1 | 0.33 nmol/mg | 13.9 nmol/mg | 1.5 nmol/mg | 13.9 nmol/mg | > 500 µM | 8.1 nmol/mg | 4.2 nmol/mg
NCCCCNC1=Nc2ccccc2CC1 | 0.34 nmol/mg | 2.1 nmol/mg | 1.2 nmol/mg | 0.37 nmol/mg | 0.26 nmol/mg | 5.7 | 4.6 | 1.8 nmol/mg | 12.5 nmol/mg | 0.26 nmol/mg | 16.5 nmol/mg | > 500 µM | 21 nmol/mg | 0.94 nmol/mg
